Measurements collected from several papers.
Compare with care: the assays were run in different laboratories.
Target: Homeodomain-interacting protein kinase 2 (HIPK2, Homo sapiens, UniProt Q9H2X6)
Observed: enzyme activity
Action: inhibitor

The remaining activity of `O=C(O)c1ccc2c(c1)nc(Nc1ccc(F)c(Cl)c1)c1ccncc12` is reported as 1% (radiometric; 1 µM).
The remaining activity of `Nc1nc(Nc2ccccc2)sc1C(=O)c1c(F)cccc1F` is reported as 16% (10 µM).
For `O=C(O)c1ccc2c(c1)nc(Nc1ccc(Cl)cc1)c1ncncc12`, the remaining activity was -2% (radiometric; 1 µM).
With `COc1cc(Nc2cnc(C#N)c(O[C@H](C)CN(C)C)n2)ncc1-c1cnn(C)c1` the remaining activity was 89% (radiometric; 1 µM).
`CC(C)(C)c1nc(-c2cccc(NS(=O)(=O)c3c(F)cccc3F)c2F)c(-c2ccnc(N)n2)s1` has a remaining activity of 80% (radiometric; 1 µM).
For `O=C(O)c1ccc2c(c1)nc(NCCc1ccccc1)c1ncncc12`, the remaining activity was 7% (radiometric; 1 µM).
The remaining activity of `CC(C)(O)[C@H]1CC[C@H](Nc2ccc3ncc(-c4cccc(C(F)(F)F)c4)n3n2)CC1` is reported as 70.3% (1 µM).
`O=C(O)c1ccc2c(c1)nc(Nc1ccc(Cl)cc1)c1ccncc12` gave a remaining activity of -1% (radiometric; 1 µM).
`FC(F)c1nc2ccccc2n1-c1nc(N2CCOCC2)nc(N2CCOCC2)n1` gave a remaining activity of 63% (10 µM).
With `O=C(Nc1cnn(-c2csc(C(=O)NC3COC3)c2)c1)Nc1ccccc1Cl` the remaining activity was 102% (5 µM).
For `CC(C)(C)C(=O)c1sc(NC2CCCCC2)nc1N`, the remaining activity was 79% (10 µM).
For `Cn1c(=O)n(-c2ccc(C(C)(C)C#N)cc2)c2c3cc(-c4cnc5ccccc5c4)ccc3ncc21`, the remaining activity was 101% (10 µM).
